Screening results as filed in PubChem BioAssay.
AHR act – activators of human aryl hydrocarbon receptor; AHR-responsive luciferase reporter cells, luminescence; AID 2796; 320,000 tested, 2.5% active; activation, % at 5 µM; in the data active = activation above about 47%
Target sequence (P35869 whole entry, looked up): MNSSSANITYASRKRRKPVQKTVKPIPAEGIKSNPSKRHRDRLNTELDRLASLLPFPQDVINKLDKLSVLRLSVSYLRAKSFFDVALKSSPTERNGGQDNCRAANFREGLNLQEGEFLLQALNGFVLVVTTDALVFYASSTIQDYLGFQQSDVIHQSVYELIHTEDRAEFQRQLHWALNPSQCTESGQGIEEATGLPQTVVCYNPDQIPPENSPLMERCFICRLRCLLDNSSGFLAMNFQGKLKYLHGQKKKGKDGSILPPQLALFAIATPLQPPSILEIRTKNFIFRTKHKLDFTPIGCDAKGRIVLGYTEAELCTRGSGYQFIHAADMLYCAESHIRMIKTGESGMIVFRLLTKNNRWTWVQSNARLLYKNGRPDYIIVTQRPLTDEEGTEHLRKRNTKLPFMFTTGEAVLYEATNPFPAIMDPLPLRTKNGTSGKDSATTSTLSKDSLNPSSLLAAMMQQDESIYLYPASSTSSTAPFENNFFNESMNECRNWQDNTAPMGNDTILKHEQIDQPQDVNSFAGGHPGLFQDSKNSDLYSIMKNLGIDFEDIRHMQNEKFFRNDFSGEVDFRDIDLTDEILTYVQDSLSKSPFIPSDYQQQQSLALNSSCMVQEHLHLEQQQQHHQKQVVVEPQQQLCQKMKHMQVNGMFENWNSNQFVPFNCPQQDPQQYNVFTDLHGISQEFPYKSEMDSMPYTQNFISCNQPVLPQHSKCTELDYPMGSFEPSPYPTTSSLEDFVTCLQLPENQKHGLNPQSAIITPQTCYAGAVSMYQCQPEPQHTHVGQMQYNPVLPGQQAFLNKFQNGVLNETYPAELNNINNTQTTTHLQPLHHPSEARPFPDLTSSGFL
MsrA act – activates bovine MsrA enzyme; purified bovine MsrA, absorbance read-out; activation, % at 10.6 µM; 360,000 tested, 0.3% active; AID 602163; in the data active = activation above about 7.5%
AI-2 QS modul – modulators of Vibrio harveyi AI-2 quorum sensing system; Vibrio harveyi JMH597 AI-2 luminescence/OD600 ratio, 9 h; hits give low values; strain lacks LuxN and CqsS sensors; 0 = neutral-control median; activity change, % at 7.5 µM; 300,000 tested, 0.4% active; AID 2094; in the data active = activity change below about -75%, passing the limit was not always enough;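 also: luminescence divided by OD600 gain over 9 h not by final OD600 alone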
Tb MetRS inh – blocks T. brucei methionyl-tRNA synthetase activity; inhibition, % at 11.9 µM; 360,000 tested, 0.4% active; purified T. brucei MetRS, ATP depletion, Kinase-Glo luminescence; AID 624268;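 active = inhibition above a per-plate cutoff of the control wells' mean inhibition plus 3 SD, cut at about 5.5% in these data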
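Material – parasite MetRS enzyme · Medium – HEPES-MgCl2-KCl buffer plus DTT, spermine, BSA, pyrophosphatase · Reagent – ATP, methionine and E. coli bulk tRNA substrates · Times – 15 min enzyme-compound preincubation, 2 h reaction, 10 min detection, 25 °C · Measured by – luminescence of leftover ATP · Evaluation – percent inhibition relative to median high and low control wells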
m5-HT2A agonist – activates the mouse 5-HT2A serotonin receptor. activation, % at 7.6 µM. P35363. 360,000 tested, 0.66% active. AID 624169. CHO-K1 mHTR2A beta-arrestin complementation, luminescence; percent of 30 µM serotonin response;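 active = activation above a run cutoff, the mean activation of all tested compounds plus 3 SD, cut at about 14% in these data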
MsrA inhibitor – inhibits bovine methionine sulfoxide reductase A. purified bovine MsrA, absorbance read-out. inhibition, % at 15.5 µM. 360,000 tested, 0.75% active. AID 651718; in the data active = inhibition above about 4.5%
Of the large screens only hits and unclear results are named; the others gave an inactive call. Hits are enriched below; roughly 4.4% of the tested compounds scored in any of these assays.

Cc1ccn2c(NC3CCCC3)c(-c3ccccn3)nc2c1	AHR act 77
COc1ccc(-c2cc(NC=O)c3ncc(-c4cccc(C(F)(F)F)c4)n3c2)cc1OC	none (no result: AHR act, AI-2 QS modul)
CCc1ccc(Nc2nnc(SCC(=O)Nc3sccc3C(N)=O)s2)cc1	AHR act 60.3
C=CCn1c(O)c(C2=c3ccccc3=NC2=O)s/c1=N/c1nccs1	AHR act 59
O=C(CN1C(=O)c2cccc3cccc1c23)Nc1ccc(S(=O)(=O)N2CCOCC2)cc1	AI-2 QS modul -96
COC(=O)c1cc2c(c3c4ccccc4n(S(=O)(=O)c4ccc(C)cc4)c13)C(=O)N(C)C2	none (no result: AHR act, MsrA act, AI-2 QS modul, Tb MetRS inh, m5-HT2A agonist)
CCCc1nnc(N2C(=O)c3cccc4cccc(c34)C2=O)s1	AHR act 73
CCCCN=C(Nc1ccc(Cl)cc1)c1cccnc1	AHR act 88
CCc1n[nH]c(=S)n1/N=C/c1ccc(NC(C)=O)cc1	none
CCO[C@@H]1OC(C(=O)N2CCOCC2)=C[C@H](c2ccc(Br)cc2)[C@H]1CCCO	m5-HT2A agonist 18
COc1cc2nc(N(C)C)nc(N)c2cc1OC	AHR act 65
Cc1ccc(N2C(=O)c3ccccc3C2C(=O)c2cc(C)ccc2O)cc1 (stereo not drawn)	none
COc1ccc(S(=O)(=O)N2CCCCCC2)cc1C(=O)N(C)Cc1ccc(OC)c(OC)c1OC	none
COc1ccccc1CNC(=O)c1csc2c1CCCC2	none
Cc1ccc(C(C)(C)C)cc1S(=O)(=O)Nc1cccc(C(=O)N2CCN(c3ccccn3)CC2)c1	none (no result: AHR act, AI-2 QS modul)
CCc1ccc(S(=O)(=O)Nc2cc(SCC(=O)O)c(O)c3ccccc23)cc1	AHR act 52.9
O=C(O)c1ccc(NCc2cccnc2)cc1	none
CCc1cc[n+](C2=C([O-])c3ccccc3C(=O)/C2=N\S(=O)(=O)c2cccs2)cc1	AHR act 68
CCn1nc(NC(=O)c2ccco2)c2cc3cc(C)ccc3nc21	AHR act 53.2
COc1cc(-c2noc(C)c2C#Cc2nccn2C)cc(OC)c1OC	AHR act 65.6
Cc1ccnc(NS(=O)(=O)c2ccc(NC(=O)c3ccccc3F)cc2)n1	AHR act 58
CC1CCCC(NC(=O)CN2CCN(S(=O)(=O)c3cccs3)CC2)C1C (stereo not drawn)	none (no result: AI-2 QS modul)
C=CCn1c(O)c(N=NC(=S)Nc2ccc(OC)cc2)c2ccccc21	none
O=C(CSc1nnc(SCc2cccc3ccccc23)s1)N/N=C/c1c[nH]c2ccccc12	AHR act 47
Clc1ccc(/C=N/Nc2ncnc3nc[nH]c23)cc1	AHR act 66
COC(=O)C1=C(C)N(Cc2ccccc2C(F)(F)F)C(=NCc2cc(OC)c(OC)c(OC)c2)NC1c1cccc(Cl)c1 (stereo not drawn)	none (no result: AHR act, MsrA act, AI-2 QS modul, Tb MetRS inh, m5-HT2A agonist)
Cc1ccc([N+](=O)[O-])cc1NC(=O)c1ccc(C(C)(C)C)cc1	AHR act 71.2
Cc1nc(N2CCN(S(=O)(=O)c3ccccc3C#N)CC2)c2c(-c3ccccc3)csc2n1	none (no result: AI-2 QS modul)
Cc1c(C(=O)Nc2nc3ccccc3[nH]2)cccc1[N+](=O)[O-]	AHR act 59.8
CC(=O)Nc1ccc(C(=O)OCc2ccc(Cl)c(Cl)c2)cc1	AI-2 QS modul -85.4
Cc1c(O)cc2c(c1O)C(=O)CC(c1ccccc1)O2 (stereo not drawn)	AHR act 78.6
Cc1ccccc1-c1noc(-c2ccc(O)cc2)n1	AHR act 59.1
COc1ccccc1CNc1ncc(-c2ccccc2)n1C	none (no result: AHR act)
CSc1ccc(N=Nc2c(C)[nH]n(C)c2=O)cc1	AHR act 74.7
COc1ccc(C(=O)c2ccc(N3CCOCC3)c([N+](=O)[O-])c2)cc1	MsrA inhibitor 4.6
CSc1ccc(/C=C/C(=O)c2ccc(O)cc2)cc1	AI-2 QS modul -93
CC(OC(=O)c1ccc(-c2ccc(O)cc2)cc1)C(=O)NC1CCCCC1C (stereo not drawn)	none (no result: AI-2 QS modul)
CN(C)c1ccc(/C=N/NC(=O)c2ccccn2)cc1	none
CC(=O)c1sc(NC(=O)c2oc3ccc(F)cc3c2C)nc1C	none (no result: AI-2 QS modul)
Nc1ccccc1-c1nc2ccccc2[nH]1	AHR act 55
CC(=O)N1c2ccc(S(=O)(=O)N3CCC(C(=O)N4CCN(c5cccc(C(F)(F)F)c5)CC4)CC3)cc2CC1C (stereo not drawn)	none
N#Cc1nc(-c2ccc(Cl)cc2)oc1NCc1ccco1	none
CC(C)NC(=O)C1(C)CCN1C/C=C/c1ccccc1 (stereo not drawn)	none (no result: AHR act, AI-2 QS modul)
COc1ccc(CCNC(=O)CSc2nc3ccsc3c(=O)n2CC2CCC(C(=O)O)CC2)cc1OC (stereo not drawn)	none
COc1ccccc1CNC(=O)CCNC(=O)Cn1ccc2ccccc2c1=O	none
Cc1ccc(-n2cnc3scc(-c4cccs4)c3c2=O)cc1	none
Cc1ccccc1OCC(=O)N/N=C/c1ccco1	none
CCc1noc(C)c1C(=O)N(CC)CC(=O)NCc1ccc(Cl)cc1	none (no result: AI-2 QS modul)
CCCCNc1c(-c2ccc(-c3cccc(Cl)c3)cc2)nc2ccccn12	AHR act 56
Cc1ccccc1N=C/C=C1\N(C)c2ccccc2C1(C)C	none
COP(=O)(c1ccc(N(C)C)cc1)C(O)c1ccccc1 (stereo not drawn)	none
Cc1cccc(N=Nc2c(N)n[nH]c2-c2ccc(Cl)cc2)c1	none
O=C(NNc1nc(=O)c2cccnc2s1)c1ccccc1O	AHR act 49
Nc1ccc(C#Cc2c(-c3ccsc3)oc3ccc(N4CCOCC4)cc23)cc1	AHR act 70.3
O=C(CNc1cc(S(=O)(=O)N2CCOCC2)ccc1N1CCCC1)Nc1ccc(Cl)cc1F	none (no result: AHR act, AI-2 QS modul)
NNc1nc(-c2ccccc2)nc2sc3c(c12)CCCC3	AHR act 75
C[C@H](c1ccccc1)N1C[C@@H](COCc2ccccc2)Oc2cccc(N3CCCCC3)c2S1(=O)=O	none (no result: AHR act, MsrA act, AI-2 QS modul, Tb MetRS inh, m5-HT2A agonist)
C[C@@H]1CCCCO[C@H](CN(C)S(=O)(=O)c2cn(C)cn2)[C@@H](C)CN([C@H](C)CO)C(=O)c2cc(NC(=O)CCCN(C)C)ccc2O1	none (no result: AHR act, MsrA act, AI-2 QS modul, Tb MetRS inh, m5-HT2A agonist)
CCCC(=O)NNc1c2ccccc2nc2ccccc12	none
CCc1nc(SCC(=O)NC2CC2)c2c(C)c(C)sc2n1	AHR act 52
COC(=O)[C@H](Cc1ccccc1)N1C[C@@H](N2CCC[C@H]2C)CS1(=O)=O	none (no result: AHR act, MsrA act, AI-2 QS modul, Tb MetRS inh, m5-HT2A agonist)
Oc1ccccc1-c1ccn[nH]1	none (no result: AI-2 QS modul)
CN(C)c1ccc(C=c2c3ccccc3n3c2cc(-c2ccc(Cl)cc2)[n+]3C)cc1	MsrA act 14.5 (no result: AHR act, AI-2 QS modul)
N#C/C(=C\c1c[nH]c2ccccc12)C(=O)NC1CCCC1	AHR act 63.8
CCOC(=O)CN1C(=O)C2(OCCCO2)c2cc(Br)ccc21	none
